Reference: ChEMBL document CHEMBL4052618, “Design, synthesis, SAR discussion, in vitro and in vivo evaluation of novel selective EGFR modulator to inhibit L858R/T790M double mutants” (Eur J Med Chem, 2017)

Experiments:
[1] = target: Mitogen-activated protein kinase kinase kinase 9 (Homo sapiens) (UniProt P80192); test: Inhibition of MAP3K9 (unknown origin) at 1 uM relative to control
[2] = target: Tyrosine-protein kinase SYK (Homo sapiens) (UniProt P43405); test: Inhibition of SYK (unknown origin) at 1 uM relative to control
[3] = target: Tyrosine-protein kinase TXK (Homo sapiens) (UniProt P42681); test: Inhibition of TXK (unknown origin) at 1 uM relative to control
[4] = target: Mast/stem cell growth factor receptor Kit (Homo sapiens) (UniProt P10721); test: Inhibition of KIT (unknown origin) at 1 uM relative to control
Sequence of Mast/stem cell growth factor receptor Kit (Homo sapiens) (P10721 whole entry): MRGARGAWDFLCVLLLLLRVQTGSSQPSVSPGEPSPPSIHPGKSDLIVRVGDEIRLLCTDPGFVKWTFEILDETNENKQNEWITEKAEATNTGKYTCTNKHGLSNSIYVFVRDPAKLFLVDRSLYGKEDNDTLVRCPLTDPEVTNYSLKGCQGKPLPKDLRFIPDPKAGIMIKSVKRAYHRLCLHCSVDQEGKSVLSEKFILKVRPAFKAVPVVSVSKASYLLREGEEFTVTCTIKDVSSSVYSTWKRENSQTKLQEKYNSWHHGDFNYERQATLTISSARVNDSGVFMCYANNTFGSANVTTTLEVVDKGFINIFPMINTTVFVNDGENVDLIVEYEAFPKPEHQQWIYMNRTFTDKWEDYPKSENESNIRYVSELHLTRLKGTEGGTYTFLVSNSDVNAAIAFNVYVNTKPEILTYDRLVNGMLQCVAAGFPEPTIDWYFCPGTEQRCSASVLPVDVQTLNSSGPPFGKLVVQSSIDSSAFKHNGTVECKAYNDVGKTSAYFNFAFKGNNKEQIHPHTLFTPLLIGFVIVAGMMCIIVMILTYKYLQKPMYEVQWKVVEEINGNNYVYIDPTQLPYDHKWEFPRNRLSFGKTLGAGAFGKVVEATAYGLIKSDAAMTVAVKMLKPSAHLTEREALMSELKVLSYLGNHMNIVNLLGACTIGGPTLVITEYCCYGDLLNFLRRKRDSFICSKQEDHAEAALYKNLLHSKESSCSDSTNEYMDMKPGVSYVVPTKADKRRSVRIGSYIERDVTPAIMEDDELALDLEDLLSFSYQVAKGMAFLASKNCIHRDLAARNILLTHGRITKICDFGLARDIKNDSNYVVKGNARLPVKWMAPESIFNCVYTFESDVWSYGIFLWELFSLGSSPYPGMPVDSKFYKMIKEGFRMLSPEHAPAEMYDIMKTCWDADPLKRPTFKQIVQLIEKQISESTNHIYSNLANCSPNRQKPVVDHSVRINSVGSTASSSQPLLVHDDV

[5] = target: Ephrin type-B receptor 2 (Homo sapiens) (UniProt P29323); test: Inhibition of EPHB2 (unknown origin) at 1 uM relative to control
[6] = target: Focal adhesion kinase 1 (Homo sapiens) (UniProt Q05397); test: Inhibition of PTK2 (unknown origin) at 1 uM relative to control
Sequence of Focal adhesion kinase 1 (Homo sapiens) (Q05397 2-1052 limits assumed): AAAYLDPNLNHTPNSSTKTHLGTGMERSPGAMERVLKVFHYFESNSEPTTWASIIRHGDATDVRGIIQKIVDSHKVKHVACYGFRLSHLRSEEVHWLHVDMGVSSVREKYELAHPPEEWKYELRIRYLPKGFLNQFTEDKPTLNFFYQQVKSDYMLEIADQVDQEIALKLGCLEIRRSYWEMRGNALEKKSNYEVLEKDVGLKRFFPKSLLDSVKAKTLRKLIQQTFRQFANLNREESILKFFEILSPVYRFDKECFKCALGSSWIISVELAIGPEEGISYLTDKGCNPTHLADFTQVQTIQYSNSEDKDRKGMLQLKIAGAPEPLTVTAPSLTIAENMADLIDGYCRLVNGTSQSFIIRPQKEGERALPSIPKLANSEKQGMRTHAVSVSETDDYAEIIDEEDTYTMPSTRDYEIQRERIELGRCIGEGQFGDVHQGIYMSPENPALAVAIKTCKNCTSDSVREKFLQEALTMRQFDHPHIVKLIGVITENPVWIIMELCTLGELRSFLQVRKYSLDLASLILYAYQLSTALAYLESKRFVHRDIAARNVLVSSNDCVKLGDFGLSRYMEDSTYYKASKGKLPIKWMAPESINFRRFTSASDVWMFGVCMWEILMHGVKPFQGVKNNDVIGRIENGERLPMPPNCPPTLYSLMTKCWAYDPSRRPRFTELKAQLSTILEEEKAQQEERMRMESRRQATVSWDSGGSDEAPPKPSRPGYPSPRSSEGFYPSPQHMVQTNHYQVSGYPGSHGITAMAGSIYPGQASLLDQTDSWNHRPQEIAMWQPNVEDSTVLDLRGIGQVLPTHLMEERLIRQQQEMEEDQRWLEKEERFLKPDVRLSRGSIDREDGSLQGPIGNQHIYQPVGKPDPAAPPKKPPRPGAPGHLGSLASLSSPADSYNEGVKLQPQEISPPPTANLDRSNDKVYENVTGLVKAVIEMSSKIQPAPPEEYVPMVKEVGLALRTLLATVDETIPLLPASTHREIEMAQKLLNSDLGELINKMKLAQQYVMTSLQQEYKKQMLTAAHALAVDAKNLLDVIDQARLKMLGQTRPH

[7] = target: Epidermal growth factor receptor (Homo sapiens, UniProt P00533); test: Inhibition of human recombinant cytoplasmic GST-tagged EGFR (668 to 1210 residues) expressed in baculovirus using TK-substrate-biotin preincubated for 15 mins followed by substrate addition measured after 60 mins by FRET-based Z'-Lyte assay; conditions: read-out: IC50
[8] = target: Serine/threonine-protein kinase Nek2 (Homo sapiens) (UniProt P51955); test: Inhibition of NEK2 (unknown origin) at 1 uM relative to control
[9] = Half life in dog liver microsomes; assay type: ADME, Canis lupus familiaris, microsome
[10] = target: Tyrosine-protein kinase Fes/Fps (Homo sapiens) (UniProt P07332); test: Inhibition of FES (FPS) (unknown origin) at 1 uM relative to control
[11] = AUC (0 to 24 hrs) in Sprague-Dawley rat at 1 mg/kg, iv by LC-MS/MS analysis; assay type: ADME, organism-based; parameters: time < 24 hr, dose 1 mg/kg, route intravenous; conditions: in vivo
[12] = AUC (0 to infinity) in Sprague-Dawley rat at 1 mg/kg, iv by LC-MS/MS analysis; assay type: ADME, organism-based; parameters: dose 1 mg/kg, time infinity, route intravenous; conditions: in vivo
[13] = target: cAMP-dependent protein kinase catalytic subunit alpha (Homo sapiens) (UniProt P17612); test: Inhibition of PRKACA (unknown origin) at 1 uM relative to control
[14] = Half life in human hepatocytes; assay type: ADME, cell-based, Hepatocyte
[15] = target: Cytoplasmic tyrosine-protein kinase BMX (Homo sapiens) (UniProt P51813); test: Inhibition of BMX (unknown origin) at 1 uM relative to control
Sequence of Cytoplasmic tyrosine-protein kinase BMX (Homo sapiens) (P51813 whole entry): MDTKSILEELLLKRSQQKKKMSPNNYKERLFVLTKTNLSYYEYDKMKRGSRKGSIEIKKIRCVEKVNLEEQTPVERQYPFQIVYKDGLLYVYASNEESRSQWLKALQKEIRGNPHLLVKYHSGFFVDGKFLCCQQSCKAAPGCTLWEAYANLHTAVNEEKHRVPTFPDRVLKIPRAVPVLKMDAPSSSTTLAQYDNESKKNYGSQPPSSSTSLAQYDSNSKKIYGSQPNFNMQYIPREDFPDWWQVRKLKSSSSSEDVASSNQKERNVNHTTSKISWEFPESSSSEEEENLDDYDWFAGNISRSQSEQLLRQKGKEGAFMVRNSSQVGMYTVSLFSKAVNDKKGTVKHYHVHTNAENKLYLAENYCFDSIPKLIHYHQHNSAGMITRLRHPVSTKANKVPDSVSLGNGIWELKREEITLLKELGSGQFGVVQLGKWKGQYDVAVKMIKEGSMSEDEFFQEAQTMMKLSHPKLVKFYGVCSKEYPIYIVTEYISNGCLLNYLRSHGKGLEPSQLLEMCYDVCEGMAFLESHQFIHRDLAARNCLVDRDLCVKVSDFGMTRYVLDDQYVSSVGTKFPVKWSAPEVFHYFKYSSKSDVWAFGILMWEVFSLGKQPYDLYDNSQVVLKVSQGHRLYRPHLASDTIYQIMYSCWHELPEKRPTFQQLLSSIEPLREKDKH

[16] = system: NCI-H1975; test: In vivo anti tumor activity against human NCI-H1975 cells xenografted in nude C.B-17 SCID mouse model assessed as tumor volume at 10 mg/kg, ig for 18 days measured twice a week (reference value: 948.05 mm3); assay type: functional
[17] = target: Cyclin-dependent kinase 5/CDK5 activator 1 (Homo sapiens) (UniProt Q00535+Q15078); test: Inhibition of CDK5/p35 (unknown origin) at 1 uM relative to control; assay type: protein-complex assay
Sequence of Cyclin-dependent kinase 5/CDK5 activator 1 (Homo sapiens) (Q00535 whole entry): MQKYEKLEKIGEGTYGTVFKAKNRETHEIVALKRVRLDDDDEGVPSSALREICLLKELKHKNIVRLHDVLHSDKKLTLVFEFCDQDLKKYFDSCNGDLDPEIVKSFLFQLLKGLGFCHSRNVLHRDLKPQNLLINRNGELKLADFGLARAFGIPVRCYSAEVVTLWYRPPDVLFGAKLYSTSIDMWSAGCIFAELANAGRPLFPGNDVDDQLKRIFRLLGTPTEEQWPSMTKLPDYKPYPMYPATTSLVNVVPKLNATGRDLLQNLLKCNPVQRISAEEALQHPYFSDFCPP
Sequence of Cyclin-dependent kinase 5/CDK5 activator 1 (Homo sapiens) (Q15078 99-307 partner limits assumed): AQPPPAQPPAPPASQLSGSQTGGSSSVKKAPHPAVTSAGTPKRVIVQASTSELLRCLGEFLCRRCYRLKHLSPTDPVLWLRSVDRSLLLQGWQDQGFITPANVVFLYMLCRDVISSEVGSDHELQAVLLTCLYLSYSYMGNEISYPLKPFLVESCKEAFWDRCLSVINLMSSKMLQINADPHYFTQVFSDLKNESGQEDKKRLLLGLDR

[18] = target: Ribosomal protein S6 kinase beta-1 (Homo sapiens) (UniProt P23443); test: Inhibition of RPS6KB1 (unknown origin) at 1 uM relative to control
Sequence of Ribosomal protein S6 kinase beta-1 (Homo sapiens) (P23443 whole entry, looked up): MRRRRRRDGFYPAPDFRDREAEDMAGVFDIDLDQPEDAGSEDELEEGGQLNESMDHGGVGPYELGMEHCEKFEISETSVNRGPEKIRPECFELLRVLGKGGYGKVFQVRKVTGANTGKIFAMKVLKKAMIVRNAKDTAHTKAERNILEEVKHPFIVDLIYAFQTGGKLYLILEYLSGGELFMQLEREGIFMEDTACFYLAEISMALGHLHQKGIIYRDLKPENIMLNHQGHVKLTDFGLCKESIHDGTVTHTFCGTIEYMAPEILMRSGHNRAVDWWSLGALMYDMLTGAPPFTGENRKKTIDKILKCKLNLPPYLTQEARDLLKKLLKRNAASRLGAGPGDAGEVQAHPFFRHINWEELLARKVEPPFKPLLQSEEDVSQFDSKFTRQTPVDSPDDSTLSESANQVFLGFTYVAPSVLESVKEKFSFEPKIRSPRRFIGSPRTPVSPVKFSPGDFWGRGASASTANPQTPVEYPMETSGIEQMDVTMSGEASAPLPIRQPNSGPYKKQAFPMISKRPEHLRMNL

[19] = Oral bioavailability in Sprague-Dawley rat at 10 mg/kg administered via gavage after 24 hrs by LC-MS/MS analysis; assay type: ADME, organism-based; conditions: in vivo
Method in brief: (§1)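 Male Sprague-Dawley rats (200-240 g) received 1 mg/kg by tail-vein injection in 2% DMSO, 20% PEG400 and 78% buffered saline, or 10 mg/kg by oral gavage in 0.5% methylcellulose. Orbital sinus blood was drawn into heparinized tubes at 2, 5, 15 and 30 min and at 1, 2, 4, 8, 12 and 24 h, then centrifuged. Plasma was measured by LC/MS/MS in SRM mode, with non-compartmental analysis.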

[20] = system: NCI-H1975; test: Antiproliferative activity against human NCI-H1975 cells harboring EGFR L858R/T790M double mutant; assay type: functional, cell-based
Method in brief: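 A431 was grown in EMEM with 10% FBS; HCC827 and NCI-H1975 were grown in RPMI-1640 with 10% FBS. Cell viability experiments were repeated at least three times.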

[21] = target: Fibroblast growth factor receptor 1 (Homo sapiens) (UniProt P11362); test: Inhibition of FGFR1 (unknown origin) at 1 uM relative to control
[22] = Intrinsic clearance in mouse liver microsomes; assay type: ADME, microsome; conditions: read-out: CLH
[23] = AUC (0 to 24 hrs) in Sprague-Dawley rat at 10 mg/kg, po administered via gavage by LC-MS/MS analysis; assay type: ADME, organism-based; parameters: time < 24 hr, dose 10 mg/kg, route oral; conditions: in vivo
[24] = target: Serine/threonine-protein kinase Chk1 (Homo sapiens) (UniProt O14757); test: Inhibition of CHEK1 (unknown origin) at 1 uM relative to control
Sequence of Serine/threonine-protein kinase Chk1 (Homo sapiens) (O14757 whole entry): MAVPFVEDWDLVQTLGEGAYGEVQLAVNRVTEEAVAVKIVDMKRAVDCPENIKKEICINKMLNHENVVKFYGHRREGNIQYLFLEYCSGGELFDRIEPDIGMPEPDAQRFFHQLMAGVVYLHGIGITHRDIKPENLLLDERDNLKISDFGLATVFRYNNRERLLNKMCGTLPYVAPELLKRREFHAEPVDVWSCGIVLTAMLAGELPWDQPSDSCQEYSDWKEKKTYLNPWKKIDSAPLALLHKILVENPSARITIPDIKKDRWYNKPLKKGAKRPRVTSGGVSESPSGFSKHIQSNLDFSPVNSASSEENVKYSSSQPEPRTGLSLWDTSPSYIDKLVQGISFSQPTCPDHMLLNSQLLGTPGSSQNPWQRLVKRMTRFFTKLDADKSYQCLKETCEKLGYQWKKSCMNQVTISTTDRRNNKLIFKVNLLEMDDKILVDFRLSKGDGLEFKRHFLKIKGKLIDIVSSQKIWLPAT

[25] = system: Mus musculus; test: Toxicity in nude C.B-17 SCID mouse model xenografted with human NCI-H1975 cells assessed as mortality at 5 to 20 mg/kg, ig for 18 days; assay type: organism-based; conditions: in vivo, po, 432 h
Method in brief: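 H1975 xenografts were set up by subcutaneous inoculation of 5 × 10^6 cells into C.B-17 SCID mice. At a mean tumor volume of 100-150 mm3, mice were randomized into groups of n = 9. They were dosed intragastrically once daily for 18 days at 5, 10 or 20 mg/kg, given as 0.1 mL/10 g body weight. The control group received PBS, and tumors were caliper-measured twice weekly.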

[26] = target: Cyclin-dependent kinase 1/cyclin B1 (Homo sapiens) (UniProt P06493+P14635); test: Inhibition of CDK1/cyclin B (unknown origin) at 1 uM relative to control; assay type: protein-complex assay
[27] = target: Receptor tyrosine-protein kinase erbB-4 (Homo sapiens) (UniProt Q15303); test: Inhibition of ERBB4 (HER4) (unknown origin) at 1 uM relative to control
[28] = target: Serine/threonine-protein kinase Sgk1 (Homo sapiens) (UniProt O00141); test: Inhibition of SGK (unknown origin) at 1 uM relative to control
[29] = Intrinsic clearance in monkey liver microsomes; assay type: ADME, Macaca mulatta, microsome; conditions: rhesus monkey, read-out: CLH
[30] = MRT in Sprague-Dawley rat at 10 mg/kg, po administered via gavage by LC-MS/MS analysis; assay type: ADME, organism-based; conditions: in vivo; method in brief: as §1
[31] = system: A-431; test: Antiproliferative activity against human A431 cells harboring wild-type EGFR; assay type: functional, cell-based
[32] = target: Glycogen synthase kinase-3 beta (Homo sapiens) (UniProt P49841); test: Inhibition of GSK3B (unknown origin) at 1 uM relative to control
Sequence of Glycogen synthase kinase-3 beta (Homo sapiens) (P49841 whole entry, looked up): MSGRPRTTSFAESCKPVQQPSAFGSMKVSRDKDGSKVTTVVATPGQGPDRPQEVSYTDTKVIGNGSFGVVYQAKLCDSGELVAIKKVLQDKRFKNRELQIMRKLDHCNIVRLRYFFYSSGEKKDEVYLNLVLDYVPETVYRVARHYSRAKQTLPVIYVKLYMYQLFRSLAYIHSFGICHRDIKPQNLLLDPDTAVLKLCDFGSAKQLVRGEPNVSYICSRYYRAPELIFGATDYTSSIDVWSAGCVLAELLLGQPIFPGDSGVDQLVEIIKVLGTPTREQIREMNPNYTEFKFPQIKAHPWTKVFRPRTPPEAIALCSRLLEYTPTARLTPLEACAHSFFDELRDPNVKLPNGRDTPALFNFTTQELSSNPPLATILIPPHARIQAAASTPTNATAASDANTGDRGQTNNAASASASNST

[33] = target: Fibroblast growth factor receptor 3 (Homo sapiens) (UniProt P22607); test: Inhibition of FGFR3 (unknown origin) at 1 uM relative to control
[34] = target: Epidermal growth factor receptor (Homo sapiens, UniProt P00533, L858R/T790M); test: Inhibition of human recombinant cytoplasmic GST-tagged EGFR T790M/L858R double mutant (668 to 1210 residues) expressed in baculovirus using TK-substrate-biotin preincubated for 15 mins followed by substrate addition measured after 60 mins by FRET-based Z'-Lyte assay
[35] = system: HCC827; test: Antiproliferative activity against human HCC827 cells harboring EGFR E746-A750 deletion mutant; assay type: functional, cell-based

## C=CC(=O)Nc1cc(Nc2nccc(-c3cn4c5c(cccc35)CCC4)n2)c(OC)cc1N(C)CCN(C)C
[1]
  inhibition: 87%
[2]
  inhibition: 4%
[3]
  inhibition: 88%
[4]
  inhibition: 5%
[5]
  inhibition: 6%
[6]
  inhibition: 73%
[7]
  IC50: 21.6 nM
[8]
  inhibition: 7%
[9]
  half-life: 0.525 h
[10]
  inhibition: 42%
[11]
  AUC(0-t) at 24 h: 190 ng·h/mL
[12]
  AUC(0-inf): 194 ng·h/mL
[13]
  inhibition: 2%
[14]
  half-life: 2.31 h
[15]
  inhibition: 80%
[16]
  Activity: 239.33 mm3
[17]
  inhibition: 1%
[18]
  inhibition: -10%
[19]
  bioavailability: 52.4%
[20]
  IC50: 103 nM
[21]
  inhibition: 7%
[22]
  CLint scaled: 457 mL/min/kg
[23]
  AUC(0-t) at 24 h: 995 ng·h/mL
[24]
  inhibition: -6%
[25]
  Activity: Non-Toxic
[26]
  inhibition: 5%
[27]
  inhibition: 78%
[28]
  inhibition: 10%
[29]
  CLint scaled: 64.8 mL/min/kg
[30]
  MRT: 5.7 h
[31]
  IC50: 870 nM
[32]
  inhibition: 7%
[33]
  inhibition: 9%
[34]
  IC50: 2.6 to 2.9 nM
[35]
  IC50: 109 nM
